Data as given in ChEMBL document CHEMBL3259614, “Design, synthesis, and structure-activity relationship studies of novel fused heterocycles-linked triazoles with good activity and water solubility” (J Med Chem, 2014).
Converted amounts (≈) assume the structure as drawn.

Assays:
Format in all cases: functional
Candida albicans [1] = experiment: Antimicrobial activity against Candida albicans SC5314 after 24 hrs by serial dilution method; conditions: SC5314, 24 h
Method in brief: (§1)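 Broth serial dilution MIC in 96-well plates following NCCLS/CLSI methods. Compounds were dissolved in DMSO and serially diluted in growth medium, with incubation at 35 °C. […] C. parapsilosis 22019 served as the quality-control strain in each assay.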

Candida albicans [2] = experiment: Antimicrobial activity against Candida albicans Y0109 after 24 hrs by serial dilution method; conditions: Y0109, 24 h; method in brief: as §1
Candida parapsilosis = experiment: Antimicrobial activity against Candida parapsilosis 22019 after 24 hrs by serial dilution method; conditions: Lodderomyces parapsilosis, 22019, 24 h; method in brief: as §1
Cryptococcus neoformans = experiment: Antimicrobial activity against Cryptococcus neoformans 32609 after 72 hrs by serial dilution method; conditions: Cryptococcus neoformans, 32609, 72 h; method in brief: as §1
Nakaseomyces glabratus = experiment: Antimicrobial activity against Candida glabrata 537 after 24 hrs by serial dilution method; conditions: Nakaseomyces glabratus, 537, 24 h; method in brief: as §1
Aspergillus fumigatus = experiment: Antimicrobial activity against Aspergillus fumigatus 7544 after 48 hrs by serial dilution method; conditions: Aspergillus fumigatus, 7544, 48 h; method in brief: as §1

Row | SMILES | MIC (Candida albicans [1]) [µg/mL] | MIC (Candida albicans [2]) [µg/mL] | MIC (Candida parapsilosis) [µg/mL] | MIC (Cryptococcus neoformans) [µg/mL] | MIC (Nakaseomyces glabratus) [µg/mL] | MIC (Aspergillus fumigatus) [µg/mL]
1 | C[C@@H](N1CCn2nncc2C1)[C@](O)(Cn1cncn1)c1ccc(F)cc1F | 0.0625 (≈ 0.166 µM) | 0.125 (≈ 0.333 µM) | 0.25 (≈ 0.666 µM) | 0.25 (≈ 0.666 µM) | 0.5 (≈ 1.33 µM) | 16 (≈ 42.6 µM)
2 | C[C@@H](N1CCn2nnc(Cl)c2C1)[C@](O)(Cn1cncn1)c1ccc(F)cc1F | ≤ 0.0312 | 0.0625 (≈ 0.153 µM) | 0.125 (≈ 0.305 µM) | ≤ 0.0625 | 0.25 (≈ 0.61 µM) | 8 (≈ 19.5 µM)
3 | Cc1nnn2c1CN([C@H](C)[C@](O)(Cn1cncn1)c1ccc(F)cc1F)CC2 | 0.25 (≈ 0.642 µM) | 0.5 (≈ 1.28 µM) | 0.5 (≈ 1.28 µM) | 4 (≈ 10.3 µM) | 0.5 (≈ 1.28 µM) | 16 (≈ 41.1 µM)
4 | C[C@@H](N1CCn2nnc(C(=O)N(C)C)c2C1)[C@](O)(Cn1cncn1)c1ccc(F)cc1F | 0.5 (≈ 1.12 µM) | 1 (≈ 2.24 µM) | 1 (≈ 2.24 µM) | 16 (≈ 35.8 µM) | 8 (≈ 17.9 µM) | > 16
5 | C[C@@H](N1CCn2nnc(-c3ccccc3)c2C1)[C@](O)(Cn1cncn1)c1ccc(F)cc1F | 1 (≈ 2.21 µM) | 2 (≈ 4.43 µM) | 4 (≈ 8.86 µM) | 8 (≈ 17.7 µM) | 8 (≈ 17.7 µM) | > 16
6 | COc1ccc(-c2cn3c(n2)CN([C@H](C)[C@](O)(Cn2cncn2)c2ccc(F)cc2F)CC3)cc1 | 0.0625 (≈ 0.13 µM) | 0.0625 (≈ 0.13 µM) | 0.125 (≈ 0.26 µM) | 0.125 (≈ 0.26 µM) | 0.125 (≈ 0.26 µM) | 32 (≈ 66.6 µM)
7 | C[C@@H](N1CCn2cc(-c3ccc(C(F)(F)F)cc3)nc2C1)[C@](O)(Cn1cncn1)c1ccc(F)cc1F | 0.125 (≈ 0.241 µM) | 0.25 (≈ 0.482 µM) | 0.25 (≈ 0.482 µM) | 0.125 (≈ 0.241 µM) | 0.25 (≈ 0.482 µM) | 32 (≈ 61.7 µM)
8 | Cc1ccc(-c2cn3c(n2)CN([C@H](C)[C@](O)(Cn2cncn2)c2ccc(F)cc2F)CC3)cc1 | 0.0625 (≈ 0.135 µM) | 0.0625 (≈ 0.135 µM) | 0.125 (≈ 0.269 µM) | 0.125 (≈ 0.269 µM) | 0.125 (≈ 0.269 µM) | 32 (≈ 68.9 µM)
9 | C[C@@H](N1CCn2cc(-c3cccc(F)c3)nc2C1)[C@](O)(Cn1cncn1)c1ccc(F)cc1F | 0.125 (≈ 0.267 µM) | 0.25 (≈ 0.534 µM) | 0.125 (≈ 0.267 µM) | 0.25 (≈ 0.534 µM) | 0.25 (≈ 0.534 µM) | 64 (≈ 137 µM)

Next, values leading:

Row | MIC (Candida albicans [1]) [µg/mL] | MIC (Candida albicans [2]) [µg/mL] | MIC (Candida parapsilosis) [µg/mL] | MIC (Cryptococcus neoformans) [µg/mL] | MIC (Nakaseomyces glabratus) [µg/mL] | MIC (Aspergillus fumigatus) [µg/mL] | SMILES
10 | 2 (≈ 4.42 µM) | 4 (≈ 8.84 µM) | 8 (≈ 17.7 µM) | 4 (≈ 8.84 µM) | 8 (≈ 17.7 µM) | 8 (≈ 17.7 µM) | C[C@@H](N1CCn2nnc(-c3cccnc3)c2C1)[C@](O)(Cn1cncn1)c1ccc(F)cc1F
11 | 1 (≈ 2.21 µM) | 4 (≈ 8.84 µM) | 4 (≈ 8.84 µM) | 16 (≈ 35.4 µM) | 8 (≈ 17.7 µM) | > 16 | C[C@@H](N1CCn2nnc(-c3ccncc3)c2C1)[C@](O)(Cn1cncn1)c1ccc(F)cc1F
12 | 1 (≈ 2.21 µM) | 2 (≈ 4.41 µM) | 8 (≈ 17.6 µM) | 8 (≈ 17.6 µM) | 8 (≈ 17.6 µM) | > 16 | C[C@@H](N1CCn2nnc(-c3cncnc3)c2C1)[C@](O)(Cn1cncn1)c1ccc(F)cc1F
13 | 2 (≈ 4.19 µM) | 4 (≈ 8.38 µM) | 4 (≈ 8.38 µM) | 16 (≈ 33.5 µM) | 4 (≈ 8.38 µM) | > 16 | C[C@@H](N1CCn2nnc(-c3ccc(C#N)nc3)c2C1)[C@](O)(Cn1cncn1)c1ccc(F)cc1F
14 | 0.25 (≈ 0.565 µM) | 0.25 (≈ 0.565 µM) | 0.25 (≈ 0.565 µM) | 1 (≈ 2.26 µM) | 0.25 (≈ 0.565 µM) | > 64 | C[C@@H](N1CCn2cc(C(F)(F)F)nc2C1)[C@](O)(Cn1cncn1)c1ccc(F)cc1F
15 | 0.5 (≈ 1.12 µM) | 0.5 (≈ 1.12 µM) | 0.5 (≈ 1.12 µM) | 2 (≈ 4.48 µM) | 1 (≈ 2.24 µM) | > 64 | CCOC(=O)c1cn2c(n1)CN([C@H](C)[C@](O)(Cn1cncn1)c1ccc(F)cc1F)CC2
16 | 0.25 (≈ 0.581 µM) | 0.125 (≈ 0.29 µM) | 0.25 (≈ 0.581 µM) | 0.25 (≈ 0.581 µM) | 0.25 (≈ 0.581 µM) | > 64 | C[C@@H](N1CCn2cc(C(C)(C)C)nc2C1)[C@](O)(Cn1cncn1)c1ccc(F)cc1F
17 | 0.125 (≈ 0.267 µM) | 0.125 (≈ 0.267 µM) | 0.125 (≈ 0.267 µM) | 0.125 (≈ 0.267 µM) | 0.125 (≈ 0.267 µM) | 32 (≈ 68.3 µM) | C[C@@H](N1CCn2cc(-c3ccc(F)cc3)nc2C1)[C@](O)(Cn1cncn1)c1ccc(F)cc1F
18 | 0.125 (≈ 0.257 µM) | 0.125 (≈ 0.257 µM) | 0.125 (≈ 0.257 µM) | 0.125 (≈ 0.257 µM) | 0.125 (≈ 0.257 µM) | 32 (≈ 65.8 µM) | C[C@@H](N1CCn2cc(-c3ccc(F)cc3F)nc2C1)[C@](O)(Cn1cncn1)c1ccc(F)cc1F
19 | 0.0625 (≈ 0.13 µM) | 0.0625 (≈ 0.13 µM) | 0.125 (≈ 0.26 µM) | 0.0625 (≈ 0.13 µM) | 0.125 (≈ 0.26 µM) | 32 (≈ 66.6 µM) | COc1cccc(-c2cn3c(n2)CN([C@H](C)[C@](O)(Cn2cncn2)c2ccc(F)cc2F)CC3)c1
20 | 0.125 (≈ 0.241 µM) | 0.5 (≈ 0.964 µM) | 0.125 (≈ 0.241 µM) | 0.25 (≈ 0.482 µM) | 0.25 (≈ 0.482 µM) | 64 (≈ 123 µM) | C[C@@H](N1CCn2cc(-c3cccc(C(F)(F)F)c3)nc2C1)[C@](O)(Cn1cncn1)c1ccc(F)cc1F
